Experimental data taken from ChEMBL document CHEMBL4257453, “Identification of karanjin isolated from the Indian beech tree as a potent CYP1 enzyme inhibitor with cellular efficacy via screening of a natural product repository” (Medchemcomm, 2018).

Legend:
Cytochrome P450 2C19 = Cytochrome P450 2C19 (Homo sapiens, UniProt P33261); experiment: Inhibition of human recombinant CYP2C19 expressed in HEK293 cells using 3-cyano-7-ethoxycoumarin substrate substrate preincubated for 30 mins followed by substrate addition and measured after 60 mins by fluorescence assay relative to control; format: ADME, cell-based
Outline: (§1)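 HEK293 cells adapted to suspension and transiently transfected with pcDNA3.1 plasmids carrying the individual CYP; 100×10^3 cells per well in triplicate. […] Fluorogenic substrate is then added at 5 μM and fluorescence read for 60 min.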

CYP1A1 [1] = molecular target: T1, CYP1A1 (Homo sapiens, UniProt P04798); experiment: Inhibition of human recombinant CYP1A1 expressed in HEK293 cells at 10 uM using 7-ethoxyresorufin substrate preincubated for 30 mins followed by substrate addition and measured after 60 mins by fluorescence assay relative to control; format: cell-based; conditions: HEK293 cells expressing human recombinant CYP1A1, probe 7-ethoxyresorufin; outline: as §1
T1 sequence (P04798 whole entry): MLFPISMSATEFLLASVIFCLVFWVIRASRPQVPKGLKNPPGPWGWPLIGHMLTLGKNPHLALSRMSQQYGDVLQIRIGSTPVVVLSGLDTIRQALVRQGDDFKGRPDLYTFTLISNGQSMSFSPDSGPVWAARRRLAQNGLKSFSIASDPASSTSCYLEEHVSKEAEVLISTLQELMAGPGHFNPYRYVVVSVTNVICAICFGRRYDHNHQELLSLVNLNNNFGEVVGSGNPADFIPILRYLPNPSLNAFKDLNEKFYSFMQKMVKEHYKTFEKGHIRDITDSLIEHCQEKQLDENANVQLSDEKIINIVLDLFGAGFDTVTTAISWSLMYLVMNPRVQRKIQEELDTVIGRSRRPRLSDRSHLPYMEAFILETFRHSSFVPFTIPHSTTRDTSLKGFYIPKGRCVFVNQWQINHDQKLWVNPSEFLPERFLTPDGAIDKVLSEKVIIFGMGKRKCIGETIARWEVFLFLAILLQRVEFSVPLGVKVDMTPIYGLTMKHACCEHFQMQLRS

CYP1A1 [2] = molecular target: T1, CYP1A1; experiment: Inhibition of recombinant human CYP1A1 expressed in baker's yeast-derived microsomes (Sacchrosomes) at 10 uM using 7-ethoxyresorufin substrate by EROD assay relative to control; conditions: probe 7-ethoxyresorufin
Outline: (§2)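 Yeast microsomes carrying recombinant CYP (Sacchrosomes). Substrates per isoform are 7-ethoxyresorufin, 3-cyano-7-ethoxycoumarin, EOMCC or dibenzylfluorescein, read as endpoint fluorescence. Background from compound-only wells without enzyme is subtracted. Independent triplicate runs; α-naphthoflavone positive control.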

Cytochrome P450 1A2 = molecular target: T2, Cytochrome P450 1A2 (Homo sapiens, UniProt P05177); experiment: Inhibition of human recombinant CYP1A2 expressed in HEK293 cells using 3-cyano-7-ethoxycoumarin substrate preincubated for 30 mins followed by substrate addition and measured after 60 mins by fluorescence assay relative to control; format: ADME, cell-based; outline: as §1
T2 sequence (P05177 whole entry): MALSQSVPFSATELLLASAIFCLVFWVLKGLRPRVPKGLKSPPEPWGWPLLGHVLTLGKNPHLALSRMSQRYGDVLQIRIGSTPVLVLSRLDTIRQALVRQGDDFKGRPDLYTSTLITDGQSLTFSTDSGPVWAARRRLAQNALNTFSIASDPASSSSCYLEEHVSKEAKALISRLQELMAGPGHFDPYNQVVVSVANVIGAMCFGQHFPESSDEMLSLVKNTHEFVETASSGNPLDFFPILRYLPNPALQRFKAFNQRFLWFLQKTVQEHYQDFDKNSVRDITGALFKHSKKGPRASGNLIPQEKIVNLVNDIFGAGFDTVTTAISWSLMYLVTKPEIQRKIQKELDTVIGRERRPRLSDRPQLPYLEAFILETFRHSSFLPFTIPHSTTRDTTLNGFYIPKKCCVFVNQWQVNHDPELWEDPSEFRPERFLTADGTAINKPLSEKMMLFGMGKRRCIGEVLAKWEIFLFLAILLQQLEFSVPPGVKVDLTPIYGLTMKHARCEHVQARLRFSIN

CYP3A4 = CYP3A4 (Homo sapiens, UniProt P08684); experiment: Inhibition of recombinant human CYP3A4 expressed in baker's yeast-derived microsomes (Sacchrosomes) at 10 uM using dibenzylfluorescein substrate by EROD assay relative to control; format: ADME; conditions: probe dibenzylfluorescein
Outline: as §2, with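 “(Sacchrosomes). […]” for “(Sacchrosomes).”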

Cytochrome P450 1A1 = molecular target: T3, Cytochrome P450 1A1 (Homo sapiens, UniProt P04798); experiment: Inhibition of human recombinant CYP1A1 expressed in HEK293 cells using 7-ethoxyresorufin substrate preincubated for 30 mins followed by substrate addition and measured after 60 mins by fluorescence assay relative to control; format: cell-based; outline: as §1
T3 sequence (P04798 whole entry): T1 sequence (P04798 whole entry)

Homo sapiens = organism: Homo sapiens; experiment: Selectivity index, ratio of IC50 for inhibition of human recombinant CYP1B1 expressed in HEK293 cells by fluorescence assay to IC50 for inhibition of human recombinant CYP1A1 expressed in HEK293 cells by fluorescence assay; format: cell-based
Outline: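 HEK293 suspension cells transiently transfected with pcDNA3.1/CYP1B1 or pcDNA3.1/CYP1A1, 100×10^3 cells per well in triplicate. Compound (1 nM to 30 μM) preincubated 30 min at 37 °C, 8% CO2. 7-Ethoxyresorufin then added at 5 μM, and resorufin fluorescence (EROD) read over 60 min. IC50 taken from concentration-response for each isoform; index = CYP1B1 IC50 / CYP1A1 IC50.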

Cytochrome P450 2D6 = Cytochrome P450 2D6 (Homo sapiens, UniProt P10635); experiment: Inhibition of human recombinant CYP2D6 expressed in HEK293 cells using 7-ethoxy-methyloxy-3-cyanocoumarin substrate substrate preincubated for 30 mins followed by substrate addition and measured after 60 mins by fluorescence assay relative to control; format: ADME, cell-based; outline: as §1
Cytochrome P450 1B1 = molecular target: T4, Cytochrome P450 1B1 (Homo sapiens, UniProt Q16678); experiment: Inhibition of human recombinant CYP1B1 expressed in HEK293 cells using 7-ethoxyresorufin substrate substrate preincubated for 30 mins followed by substrate addition and measured after 60 mins by fluorescence assay relative to control; format: ADME, cell-based; outline: as §1
T4 sequence (Q16678 whole entry): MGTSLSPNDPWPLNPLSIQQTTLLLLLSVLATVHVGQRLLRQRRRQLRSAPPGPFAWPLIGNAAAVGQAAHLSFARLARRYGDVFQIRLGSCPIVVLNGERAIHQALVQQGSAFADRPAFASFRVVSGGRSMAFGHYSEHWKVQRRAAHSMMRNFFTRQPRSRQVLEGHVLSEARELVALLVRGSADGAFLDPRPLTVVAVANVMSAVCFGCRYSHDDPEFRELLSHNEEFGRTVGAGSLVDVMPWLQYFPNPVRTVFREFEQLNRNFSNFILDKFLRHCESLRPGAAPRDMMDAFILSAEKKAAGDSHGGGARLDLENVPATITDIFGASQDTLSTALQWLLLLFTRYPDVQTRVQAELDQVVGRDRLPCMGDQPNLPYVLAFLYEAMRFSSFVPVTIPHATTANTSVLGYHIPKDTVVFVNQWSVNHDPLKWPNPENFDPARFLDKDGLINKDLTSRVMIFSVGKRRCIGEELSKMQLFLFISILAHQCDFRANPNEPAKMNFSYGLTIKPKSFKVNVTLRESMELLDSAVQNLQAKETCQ

Sequence of Cytochrome P450 2D6 (P10635 whole entry): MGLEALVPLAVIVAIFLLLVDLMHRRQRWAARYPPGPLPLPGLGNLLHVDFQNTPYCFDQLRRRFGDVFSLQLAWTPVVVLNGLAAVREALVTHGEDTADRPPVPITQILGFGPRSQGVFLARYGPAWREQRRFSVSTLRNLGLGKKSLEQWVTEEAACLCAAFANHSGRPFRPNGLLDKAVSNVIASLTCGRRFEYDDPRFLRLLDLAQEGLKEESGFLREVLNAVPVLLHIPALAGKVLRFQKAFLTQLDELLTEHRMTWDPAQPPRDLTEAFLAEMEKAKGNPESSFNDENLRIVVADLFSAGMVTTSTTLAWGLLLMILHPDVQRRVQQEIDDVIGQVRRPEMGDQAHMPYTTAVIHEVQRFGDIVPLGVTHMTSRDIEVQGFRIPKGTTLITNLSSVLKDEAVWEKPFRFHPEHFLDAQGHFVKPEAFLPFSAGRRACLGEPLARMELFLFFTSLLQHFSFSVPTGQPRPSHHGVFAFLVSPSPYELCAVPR
Sequence of CYP3A4 (P08684 whole entry): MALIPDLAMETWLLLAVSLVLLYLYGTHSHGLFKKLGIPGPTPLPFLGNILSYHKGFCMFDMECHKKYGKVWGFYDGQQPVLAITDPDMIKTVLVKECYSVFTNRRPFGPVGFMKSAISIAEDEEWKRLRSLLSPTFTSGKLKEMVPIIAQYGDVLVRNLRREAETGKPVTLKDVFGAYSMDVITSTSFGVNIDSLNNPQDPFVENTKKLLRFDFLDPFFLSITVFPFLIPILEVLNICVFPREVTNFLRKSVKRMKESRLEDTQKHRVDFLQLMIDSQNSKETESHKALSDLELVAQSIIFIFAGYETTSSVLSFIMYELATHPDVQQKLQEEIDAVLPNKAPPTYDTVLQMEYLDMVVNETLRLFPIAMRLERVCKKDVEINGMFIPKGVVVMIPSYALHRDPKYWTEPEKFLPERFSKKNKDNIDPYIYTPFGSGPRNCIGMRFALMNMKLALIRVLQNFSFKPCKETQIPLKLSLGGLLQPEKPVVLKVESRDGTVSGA
Sequence of Cytochrome P450 2C19 (P33261 whole entry): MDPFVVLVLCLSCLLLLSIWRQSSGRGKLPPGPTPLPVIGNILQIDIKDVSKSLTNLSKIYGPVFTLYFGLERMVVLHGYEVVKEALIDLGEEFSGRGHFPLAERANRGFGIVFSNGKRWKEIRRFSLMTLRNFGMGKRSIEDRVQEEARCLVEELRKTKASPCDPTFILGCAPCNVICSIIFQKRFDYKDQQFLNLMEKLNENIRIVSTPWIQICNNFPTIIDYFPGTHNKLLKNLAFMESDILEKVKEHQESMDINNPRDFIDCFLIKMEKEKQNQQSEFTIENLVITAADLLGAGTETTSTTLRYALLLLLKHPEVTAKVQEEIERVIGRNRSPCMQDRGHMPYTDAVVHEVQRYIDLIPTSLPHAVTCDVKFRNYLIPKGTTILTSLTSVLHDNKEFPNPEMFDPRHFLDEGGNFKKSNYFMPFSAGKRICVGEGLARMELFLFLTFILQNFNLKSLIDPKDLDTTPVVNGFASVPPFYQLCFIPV

Structure (SMILES) | IC50 (Cytochrome P450 2C19) | inhibition at 1 h, 10 µM (CYP1A1 [1]) | inhibition at 10 µM (CYP1A1 [2]) | IC50 (Cytochrome P450 1A2) | Ki (Cytochrome P450 1A2) | inhibition at 10 µM (CYP3A4) | IC50 (Cytochrome P450 1A1) | Ki (Cytochrome P450 1A1) | Ratio IC50 (Homo sapiens) | IC50 (Cytochrome P450 2D6) | IC50 (Cytochrome P450 1B1)
COc1c2ccoc2c(OC)c2oc(=O)ccc12 [ISOPIMPINELLIN] | > 10000 nM | 91% | 71% | 40 nM | 28 nM | 0% | 20 nM | 12 nM | 319 | > 10000 nM | 6380 nM
COc1c2ccoc2cc2oc(=O)ccc12 [BERGAPTEN] | > 10000 nM | 91% | 68% | 90 nM | 60 nM | 3% | 80 nM | 60 nM | 192 | > 10000 nM | 15300 nM
